The values that follow come from ChEMBL document CHEMBL4311948, “Exploring the Natural Piericidins as Anti-Renal Cell Carcinoma Agents Targeting Peroxiredoxin 1” (J Med Chem, 2019).

Calls of active or inactive are those of the source. The calls are words filed in the database; no cut-off is given here.

Data set [1] concerns ACHN. The data set can be described thus: Antitumor activity against human ACHN cells xenografted in Balb/c nu/nu mouse assessed as tumor weight at 0.8 mg/kg, ip administered once daily for 21 days measured post-last dose by caliper method (reference value: 0.55 +/- 0.13 g). The format is functional. A digest of the protocol: (§1)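 Male athymic Balb/c nu/nu mice, four weeks old, acclimatised 1 week. 10^7 ACHN cells in 0.2 mL PBS injected into the right flank. At about 150 mm3, mice randomised into PBS control or 0.8 mg/kg groups, dosed ip daily for three weeks. Tumours measured by caliper (volume = 0.5 × L × W²) with body weight recorded. Endpoint tumour weight, sections stained by H&E and TUNEL. Tissue lysed for immunoblot.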
A general note: In xenograft studies the graft and the host belong to different species.

Data set [2] has as its system ACHN. Description: Antitumor activity against human ACHN cells xenografted in Balb/c nu/nu mouse assessed as tumor growth inhibition at 0.8 mg/kg, ip administered once daily for 21 days measured post-last dose by TUNEL staining-based assay. Type of data set: functional, organism-based. In outline: as §1
Data set [3] relates to ACHN. Description: Antitumor activity against human ACHN cells xenografted in Balb/c nu/nu mouse assessed as tumor growth inhibition at 0.8 mg/kg, ip administered once daily for 21 days measured post-last dose by H and E staining-based assay. Type of data set: functional, organism-based. A digest of the protocol: as §1
Data set [4] has as its system ACHN. Description: Induction of apoptosis in human ACHN cells assessed as necrotic cells at 50 nM measured after 24 hrs by Annexin V-FITC/propidium iodide staining based flow cytometry (reference value: 0%). Type of data set: functional. (In general: In flow cytometry, cells or beads pass a laser one at a time.)
Data set [5] has as its system ACHN. The data set can be described thus: Induction of apoptosis in human ACHN cells assessed as late apoptotic cells at 50 nM measured after 24 hrs by Annexin V-FITC/propidium iodide staining based flow cytometry (reference value: 0%). Type of data set: functional.
In data set [6] the test system is ACHN. Description: Selectivity ratio of IC50 for cytotoxicity against human ACHN cells harboring shPRDX1 gene to IC50 for Cytotoxicity against human ACHN cells. The format is functional.
The subject of the next data set is HK-2. Description: Cytotoxicity against human HK2 cells assessed as reduction in cell viability measured after 72 hrs by CCK8 assay. The format is cell-based. To be noted: HK-2, 72 h. A digest of the protocol:
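Cells were grown in 10% FBS medium: MEM for ACHN, RPMI1640 for OS-RC-2 and 786-O, DMEM for HK-2. They were seeded at 400–800 cells/well in 384-well plates and treated with a range of compound concentrations or solvent control, with sorafenib as positive control. After 72 h, CCK-8 absorbance was read at 450 nm in triplicate, and IC50 was taken from dose-response curves.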
(Formazan colour is commonly taken as a measure of viable cells.)

Data set [7] deals with ACHN. The data set can be described thus: Induction of apoptosis in human ACHN cells assessed as necrotic cells at 50 nM measured after 48 hrs by Annexin V-FITC/propidium iodide staining based flow cytometry (reference value: 0%). The format is functional.
Data set [8] deals with ACHN. The data set can be described thus: Down regulation of HK2 mRNA expression in human ACHN cells at 25 to 50 nM measured after 24 hrs by qRT-PCR analysis. Type of data set: functional, cell-based.
Data set [9] concerns ACHN. Description: Induction of apoptosis in human ACHN cells assessed as early apoptotic cells at 50 nM measured after 24 hrs by Annexin V-FITC/propidium iodide staining based flow cytometry (reference value: 0%). The format is functional.
Data set [10] deals with ACHN. Description: Down regulation of EGFR mRNA expression in human ACHN cells at 25 to 50 nM measured after 24 hrs by qRT-PCR analysis. The format is functional, cell-based.
Data set [11] deals with ACHN. The data set can be described thus: Induction of apoptosis in human ACHN cells assessed as viable cells at 50 nM measured after 48 hrs by Annexin V-FITC/propidium iodide staining based flow cytometry (reference value: 99.9%). The format is functional. Conditions: read-out: Activity.
In data set [12] the test system is ACHN. Description: Cytotoxicity against human ACHN cells harboring shPRDX1 gene assessed as reduction in cell viability measured after 72 hrs by CCK8 assay. To be noted: Homo sapiens, ACHN, 72 h; read-out: IC50. The format is functional, cell-based. In outline: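 Transfectants were selected with puromycin (1 μg/mL), and knockdown was confirmed by immunoblot. Viability was read by CCK-8 after 72 h of compound exposure in 384-well plates at 400–800 cells/well in MEM with 10% FBS, and IC50 was taken from dose-response curves.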

The subject of data set [13] is ACHN. The data set can be described thus: Induction of apoptosis in human ACHN cells assessed as viable cells at 50 nM measured after 24 hrs by Annexin V-FITC/propidium iodide staining based flow cytometry (reference value: 100%). The format is functional. Conditions: read-out: Activity.
Data set [14] has as its system ACHN. Description: Down regulation of MET mRNA expression in human ACHN cells at 25 to 50 nM measured after 24 hrs by qRT-PCR analysis. Type of data set: functional, cell-based.
Data set [15] can be described thus: Toxicity in Balb/c nu/nu mouse xenografted with human ACHN cells assessed as effect on survival at 0.8 mg/kg, ip administered once daily for 21 days. Type of data set: organism-based. Conditions: in vivo, 504 h. A digest of the protocol: as §1
A short description of data set [16]: Toxicity in Balb/c nu/nu mouse xenografted with human ACHN cells assessed as decrease in body weight at 0.8 mg/kg, ip administered once daily for 21 days. The format is organism-based. To be noted: in vivo, 504 h. In outline:
as §1

For data set [17], the system named is ACHN. The data set can be described thus: Up regulation of nuclear PRDX1 expression in human ACHN cells at 25 to 50 nM measured after 24 hrs by immunoblot analysis. Type of data set: functional, cell-based. A digest of the protocol: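 ACHN cells treated 24 h with 25 or 50 nM, then nuclear and cytosolic extracts prepared. Lysis in RIPA buffer, BCA quantitation, 30–50 μg protein resolved on 10% or 12% gels. Blotted with anti-PRDX1 (1:1000) and β-actin (1:3000), band ratio PRDX1/β-actin reported as fold change. Mean ± SD.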

Data set [18] concerns ACHN. Description: Down regulation of LDHA mRNA expression in human ACHN cells at 25 to 50 nM measured after 24 hrs by qRT-PCR analysis. The format is functional, cell-based.
Data set [19] has as its target T1, Peroxiredoxin-1 (Homo sapiens) (UniProt Q06830).
T1 sequence (whole entry): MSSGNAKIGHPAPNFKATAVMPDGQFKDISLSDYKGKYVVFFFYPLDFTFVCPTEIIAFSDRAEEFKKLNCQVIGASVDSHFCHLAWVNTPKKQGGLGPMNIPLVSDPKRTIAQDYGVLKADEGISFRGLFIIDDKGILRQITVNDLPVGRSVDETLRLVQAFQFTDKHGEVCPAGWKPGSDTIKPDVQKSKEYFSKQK
The data set can be described thus: Activation of PRDX1 in human ACHN cells assessed as reduction in reactive oxygen species level at 25 to 50 nM measured after 24 hrs by Cell-rox reagent-based flow cytometry. In outline: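 ACHN cells grown 24 h in MEM + 10% FBS, reseeded at 2 × 10^4 cells/well and exposed to 0, 25 or 50 nM for 24 h. Harvested cells loaded with CellROX oxidative stress reagent 5 μM, 30 min at 37 °C in the dark, then read by flow cytometry. shPRDX1 line: stable knockdown selected with puromycin (1 μg/mL) before dosing. Mean ± SD.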

A further data set deals with Mus musculus. The data set can be described thus: Up regulation of PRDX1 expression in human ACHN cells xenografted Balb/c nu/nu mouse at 0.8 mg/kg, ip administered once daily for 21 days measured post-last dose by immunoblot analysis. Type of data set: functional, organism-based. A digest of the protocol:
as §1

In another data set the target is T2, Peroxiredoxin-1 (Homo sapiens, UniProt Q06830).
T2 sequence (Q06830 whole entry): T1 sequence (whole entry)
Description: Binding affinity to full-length human PRDX1 by surface plasmon resonance analysis. A digest of the protocol:
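Full-length human PRDX1 immobilised on a CM5 chip (Biacore T100). Analyte concentration series diluted in 10 mM Hepes pH 7.4, injected over the protein surface and a protein-free reference surface in a single step.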

On to `C/C=C(\C)[C@H](O)[C@H](C)/C=C(C)/C=C/C/C(C)=C/Cc1nc(OC)c(OC)c(O)c1C` [PIERICIDIN A], for which the Activity is recorded as 0.28 g in the data set with ACHN [1]; 15.9% with ACHN [4]; 1.3% with ACHN [5]; 75.6% with ACHN [7]; 0.9% in the data set on ACHN [9]; “Non-Toxic” in [15]. Also, the Activity result in data set [16] is “Non-Toxic”. For the same compound, the TGI result in the data set with ACHN [2] and in the data set with ACHN [3] was “Active” each time. Besides, in the data set with ACHN [6], the “Ratio IC50” value stood at 4. The IC50 is over 100000 nM in the data set with HK-2 and 1600 nM in the data set with ACHN [12]. Moreover, the outcome (with ACHN [8]; with ACHN [10]; with ACHN [14]; in the data set with ACHN [17]; with ACHN [18]; in [19]) was Active. Moreover, the outcome in the data set on Mus musculus was Active. Also, the viability at 0.05 µM in the data set with ACHN [11] is 15.9%; in the data set with ACHN [13], 81.9%. Besides, the Kd on Peroxiredoxin-1 came to 2610 nM.

The IC50 is the concentration needed to halve the response being measured. For orientation: Kd means the concentration at which binding is half-saturated. Low readings indicate a tighter complex, high ones a looser complex.
